# Hsp70 act: switches on Hsp70 transcription; AID 1203; activation, % at 10 µM; 0.04% of 200,000 active; HeLa Hsp70 promoter luciferase reporter, luminescence; scaled: vehicle 0, proteasome-inhibitor control 100%;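 active = activation above the mean across all tested compounds plus 3 SD, cutoff set per campaign, cut at about 5.5% in these data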;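 also: 100% = MG132 at 30 µM as the positive control and 0% = DMSO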
# HSF-1 act: increases HSF-1 driven luciferase reporter signal; NIH3T3-HGL HSF-1 luciferase reporter, MG132, 8 h; 100% = twice DMSO control signal; AID 504408; 1.7% of 300,000 active; activation, % at 9 µM;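 active = mean replicate activation of at least 50% with a set share of replicates each reaching 50%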;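 also: 0% = median of the neutral control wells and 100% = twice that signal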
# HSF1 inh: HSF1 inhibition; activity change, negative = inhibition, % at 7.5 µM (by protocol); 0.77% of 300,000 active; NIH3T3-HGL HSE-luciferase, MG132-induced, luminescence 8 h; hits give low values;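 active = more than half of replicate wells show activity change below -50%, luminescence cut by over half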;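 also: luciferase reports HSF-1 transcriptional activity via heat shock element; 0% = median of DMSO wells and -100% = zero luminescence signal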
# HSP90 inh: blocks HSP90-mediated luciferase refolding in reticulocyte lysate; Rabbit reticulocyte lysate, luciferase refolding luminescence, 3 h; inhibition, % at 5.6 µM; 0.91% of 290,000 active; AID 1789;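 active = inhibition above the screen-wide mean plus 3 SD, computed separately per campaign, cut at about 16% in these data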;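 also: 0% = DMSO wells and 100% = 60 µM geldanamycin wells; inhibitors lower the luminescence because luciferase stays unfolded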
# Tb hexokinase: blocks Trypanosoma brucei hexokinase 1 activity | recombinant TbHK1, G6PDH-coupled NADH A340 | inhibition, % at 10 µM | 0.11% of 220,000 active;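 active = inhibition of 50% or more in the single-dose primary screen; inactive = inhibition below 50%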
# HKDC1 inh: HKDC1 (human) hexokinase inhibition | Q2TB90 | recombinant HKDC1, G6PDH/diaphorase resazurin coupled fluorescence | inhibition, % at 20 µM | 0.16% of 340,000 active | AID 493160;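 active = inhibition above about 35% when tested at 20 µM, limit read from the data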;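 also: plate controls were DMSO wells with enzyme for no effect and DMSO wells lacking enzyme for full effect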
# Target sequence (Q2TB90 whole entry, looked up): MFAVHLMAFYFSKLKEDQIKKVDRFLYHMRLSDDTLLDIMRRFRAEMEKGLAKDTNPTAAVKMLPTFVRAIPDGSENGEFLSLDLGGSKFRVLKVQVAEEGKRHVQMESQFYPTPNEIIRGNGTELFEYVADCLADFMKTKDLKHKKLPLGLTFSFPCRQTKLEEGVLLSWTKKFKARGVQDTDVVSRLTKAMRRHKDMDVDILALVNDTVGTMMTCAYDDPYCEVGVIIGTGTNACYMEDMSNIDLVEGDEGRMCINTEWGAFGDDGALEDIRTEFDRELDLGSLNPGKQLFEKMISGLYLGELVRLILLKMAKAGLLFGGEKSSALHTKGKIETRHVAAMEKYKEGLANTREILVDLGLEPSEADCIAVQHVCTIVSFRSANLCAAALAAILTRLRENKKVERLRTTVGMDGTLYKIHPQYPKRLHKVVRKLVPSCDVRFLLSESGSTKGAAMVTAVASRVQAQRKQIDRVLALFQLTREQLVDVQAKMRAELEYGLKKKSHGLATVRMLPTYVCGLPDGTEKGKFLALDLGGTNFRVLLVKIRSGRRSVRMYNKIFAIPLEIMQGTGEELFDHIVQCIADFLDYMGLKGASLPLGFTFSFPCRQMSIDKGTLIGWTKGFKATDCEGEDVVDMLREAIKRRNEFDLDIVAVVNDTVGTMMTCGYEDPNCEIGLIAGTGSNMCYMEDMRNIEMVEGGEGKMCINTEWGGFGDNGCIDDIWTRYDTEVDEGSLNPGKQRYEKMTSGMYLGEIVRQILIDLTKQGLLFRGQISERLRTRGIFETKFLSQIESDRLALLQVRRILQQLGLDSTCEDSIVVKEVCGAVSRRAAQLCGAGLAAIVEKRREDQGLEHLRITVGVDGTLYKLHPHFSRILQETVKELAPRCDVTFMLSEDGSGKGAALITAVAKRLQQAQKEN
#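 test system = in-house recombinant HK5 (HKDC1) enzyme | amount = HKDC1 at 5 µg/mL | control set = DMSO-enzyme wells negative, buffer-substituted wells positive | compound = one dose of 20 µM, 1% DMSO | schedule = reaction time 90 min, room temperature, protected from light | technique = resorufin fluorescence at 613 nm | reagent = glucose with 1 mM ATP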
# The depositor's hits bear a star; . = not tested or not shown. This is a sample that favours compounds with a hit; in the whole collection about 3.1% have one here.
SMILES,Hsp70 act,HSF-1 act,HSF1 inh,HSP90 inh,Tb hexokinase,HKDC1 inh
Cc1cc(O)c(C=O)c2c1C(=O)Oc1c(CO)c(O)c3c(c1O2)C(O)OC3=O (centres undefined),0,.,.,1,22,37*
COc1cccc(/C=N/Nc2nc3ccccc3[nH]2)c1O,.,49,31,1,-18,18
CC(=O)C1=C(C)NC(SCC(=O)c2ccccc2)=C(C#N)C1c1ccco1 (centres undefined),0,77*,55,3,5,.
COc1ccc(CN2CC(C(=O)NCCCN3CCCC(C)C3)CC2=O)cc1 (centres undefined),.,-9,-5,10,.,-2
COCCCNC(=S)Nc1ccc2nc(N3CCOCC3)cc(C)c2c1,.,-20,-12,2,.,12
O=C(c1cc(-c2ccc(F)cc2)on1)N1CCCC1,0,62*,29,7,4,-8
c1ccc(-c2nc(CSc3n[nH]c(-c4cccs4)n3)cs2)cc1,0,60*,14,-1,5,-6
COc1ccc2c(c1OC)C(=O)OC2Nc1ccc(S(=O)(=O)N=C(N)N)cc1 (centres undefined),.,-69,-60*,0,-8,-2
Cc1ccc(CNC(=O)C2CCC(=O)N(C3CC3)C2)cc1 (centres undefined),.,-12,-1,-4,.,1
O=C(O)CCc1ccc(-c2ccc(Br)cc2)n1Cc1ccco1,0,116*,68,0,5,3
COc1ccc(CN2CCc3c([nH]c4ccccc34)C2)c(OC)c1C,.,-24,-13,7,.,-5
O=C(NC1CCCCC1)C1CC(=O)N(Cc2ccccc2)C1 (centres undefined),.,-10,-4,0,.,-7
Cc1csc(N2C(=O)C3C4CCC(O4)C3C2=O)n1 (centres undefined),.,.,.,.,.,-4
CCn1ccc(C(=O)Nc2ccc(N(C)C(C)=O)cc2)n1,0,13,5,-2,4,-6
CCN(CC)S(=O)(=O)c1ccc(OCC(=O)NC(=O)Cc2ccccc2)c([N+](=O)[O-])c1,.,.,.,.,.,-1
Cc1cc(C)nc(S/C=C/C(=O)c2ccccc2F)n1,.,189*,150,11,-10,1
COc1ccc(C2=NN(C(=O)c3ccco3)C(c3ccco3)C2)cc1OC (centres undefined),.,62*,32,1,.,-3
COc1cccc(-c2c(C(=O)N/N=C(\C)c3ccc(Cl)s3)nnn2-c2nonc2N)c1,.,56*,27,-1,.,0
COc1ccc(Cl)cc1C(=O)NCC(=O)OCc1ccccc1,.,-65,-52*,.,.,2
Nn1c(SCc2ccc([N+](=O)[O-])cc2)nc2ccccc2c1=O,.,55*,20,2,.,-3
CCOC(=O)C(CN1CCCC1)c1ccccc1 (centres undefined),.,-10,-8,.,.,-3
COCCn1c(SCC(=O)NC(=O)Cc2ccccc2)nc2ccccc2c1=O,.,.,.,.,.,-7
CCCCN(C)C(=O)CCC(=O)Nc1ccc2nc(N3CCN(C)CC3)cc(C)c2c1,0,-76,-70*,1,-12,-4
Cc1ccc(C(=O)NC(=C(Cl)Cl)S(=O)(=O)c2ccc(Cl)cc2)cc1,0,185*,126,4,7,15
CC(=O)c1cc(O)c2ccccc2c1O,.,20,5,6,-10,44*
SMILES,Hsp70 act,HSF-1 act,HSF1 inh,HSP90 inh,Tb hexokinase,HKDC1 inh
CCOC(=O)C1CCCN(CC(=O)Nc2c(C(=O)OC)[nH]c3ccccc23)C1 (centres undefined),0,60*,16,0,-1,-3
COC(=O)[C@H](CCSC)NC(=O)Cn1cnc2c(NCc3ccccc3)ncnc21,.,.,.,.,.,-2
COc1ccc(-n2c(C)cc(C(=O)CSc3ccc(NC(C)=O)cc3)c2C)cc1,0,17,15,-6,-8,-2
CN(CC(=O)NCCc1ccccc1)S(=O)(=O)c1ccc(Br)s1,.,-10,-12,1,.,-2
Cc1ccc(/C=N/Nc2nncn2N)cc1,.,74*,37,-5,.,-3
S=c1[nH]nc(-c2ccco2)n1/N=C/C(Cl)=C/c1ccccc1,.,182*,142,3,-17,11
O=C(C1CCCN(S(=O)(=O)c2ccc(Cl)cc2)C1)N(Cc1cccs1)C1CC1 (centres undefined),0,-73,-65*,0,0,5
